This passage reports inhibition, Activity and EC50 results from ChEMBL document CHEMBL6182829, “Developing peptide-based fusion inhibitors as an antiviral strategy utilizing coronin 1 as a template” (RSC Med Chem, 2025).

Assay [1] deals with Lipid bilayer. The assay is described as follows: Inhibition of PEG-induced DOPC/DOPE/DOPG/CH (40/30/10/20 mol%) (20 CH) small unilamellar vesicles fusion assessed as content mixing at 1:100 compound: lipid concentration preincubated for 10 mins followed by PEG addition by spectrofluorometric analysis. An outline of the steps: (§1)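 Content mixing by Tb3+/DPA complex fluorescence. Vesicles loaded with 8 mM TbCl3 or 80 mM DPA, external probe removed by gel filtration. Mixed 1:1 at 200 μM lipid; peptide 2 μM added 10 min before 6% (w/v) PEG, 37 °C. Normalised to co-encapsulated and detergent-treated samples.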

Assay [2] has as its system Lipid bilayer. Nature of the assay: Inhibition of PEG-induced DOPC/DOPE/DOPG/CH (40/30/10/20 mol%) small unilamellar vesicles assessed as lipid mixing at 1:100 compound: lipid concentration preincubated for 10 mins followed by PEG addition by spectrofluorometric analysis (reference value: 92.7 +/- 3.7 %). An outline of the steps:
(§2)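 Lipid mixing followed as FRET dilution. Vesicles carrying 0.8 mol% NBD-PE and Rh-PE mixed 1:9 with probe-free vesicles at 200 μM lipid. Peptide 2 μM added 10 min before 6% (w/v) PEG at 37 °C. NBD donor intensity rise recorded over time; TX-100 defines complete mixing.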

In assay [3] the test system is Lipid bilayer. Nature of the assay: Reduction of apparent rotational correlation time in DOPC/DOPE/DOPG (60/30/10 mol%) small unilamellar vesicles at 2 to 10 uM by TMA-DPH anisotropy analysis. To be noted: dose 2-10 µM. The method in brief: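 Apparent rotational correlation time of TMA-DPH from the Perrin equation, combining steady-state anisotropy and mean lifetime with r0 = 0.4. SUVs at 200 μM lipid with varying peptide, in TES/NaCl/CaCl2/EDTA buffer pH 7.4 at 37 °C; at least three measurements.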

Assay [4] concerns Lipid bilayer. The assay is described as follows: Inhibition of PEG-induced DOPC/DOPE/DOPG/CH (40/30/10/20 mol%) small unilamellar vesicles assessed as content leakage at 1:100 compound: lipid concentration preincubated for 10 mins followed by PEG addition by spectrofluorometric analysis. An outline of the steps:
(§3)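 Leakage read as loss of fluorescence from vesicles co-encapsulating 8 mM TbCl3 and 80 mM DPA, external probe removed. Lipid 200 μM; peptide 2 μM added 10 min before 6% (w/v) PEG at 37 °C. 100% leakage set with 0.1% (w/v) Triton X-100.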

Assay [5] deals with Influenza A virus H3N2. The assay is described as follows: Antiviral activity against Influenza A virus X-31 (H3N2) infected in human A549 cells assessed as reduction in virus-induced cytopathic effect preincubated for 48 hrs followed by viral infection for 45 mins by light microscopic analysis. In kind it is functional, organism-based. To be noted: time 2925.0 min. The method in brief:
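A549 cells infected with virus–peptide mixtures at increasing peptide concentrations, then assessed by light microscopy for cytopathic effect 48 h after infection.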
Background: Cytopathic effects are the visible damage that an infection or toxin causes in cultured cells.

Assay [6] concerns Influenza A virus H3N2. Nature of the assay: Antiviral activity against Influenza A virus X-31 (H3N2) infected in MDCK cells assessed as reduction in viral M1 protein expression level incubated for 48 hrs post infection by Western blot analysis. It is filed as functional, organism-based. An outline of the steps: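 Cells seeded at 0.25 × 10^6 per well and co-infected with virus–peptide mixtures as in the CPE assay. Lysed in RIPA with protease inhibitor 48 h post-infection, protein by BCA. Run on 12% SDS-PAGE, transferred to PVDF, blocked in 3% milk. Probed with anti-M1 (1:1000) and HRP anti-mouse IgG (1:10 000); β-actin as loading control after stripping.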

In assay [7] the test system is Lipid bilayer. Nature of the assay: Inhibition of PEG-induced DOPC/DOPE/DOPG/CH (40/30/10/20 mol%) small unilamellar vesicles assessed as content mixing at 1:100 compound: lipid concentration preincubated for 10 mins followed by PEG addition by spectrofluorometric analysis relative to control. The method in brief:
as §1

Assay [8] concerns Lipid bilayer. The assay is described as follows: Inhibition of PEG-induced DOPC/DOPE/DOPG/CH (50/30/10/10 mol%) small unilamellar vesicles assessed as increase in lipid mixing at 1:100 compound: lipid concentration preincubated for 10 mins followed by PEG addition by spectrofluorometric analysis relative to control. The method in brief:
as §2

The test system of assay [9] is Lipid bilayer. The assay is described as follows: Inhibition of PEG-induced DOPC/DOPE/DOPG/CH (50/30/10/10 mol%) small unilamellar vesicles assessed as content leakage at 1:100 compound: lipid concentration preincubated for 10 mins followed by PEG addition by fluorescence based analysis relative to control. The method in brief:
as §3

Assay [10] has as its system Lipid bilayer. The assay is described as follows: Inhibition of PEG-induced DOPC/DOPE/DOPG/CH (50/30/10/10 mol%) small unilamellar vesicles assessed as content mixing at 1:100 compound: lipid concentration preincubated for 10 mins followed by PEG addition by fluorescence based analysis (reference value: 11.4 +/- 0.4 %). An outline of the steps:
as §1

Assay [11] concerns Lipid bilayer. Nature of the assay: Inhibition of PEG-induced DOPC/DOPE/DOPG (60/30/10 mol%) small unilamellar vesicles assessed as content mixing at 1:100 compound: lipid concentration preincubated for 10 mins followed by PEG addition by fluorescence based analysis (reference value: 16.7 +/- 0.6 %). The method in brief: as §1
The subject of assay [12] is Influenza A virus H3N2. Nature of the assay: Antiviral activity against Influenza A virus X-31 (H3N2) infected in human A549 cells assessed as inhibition of viral infection incubated for 48 hrs post infection by hemagglutination assay (reference value: 4 No unit). In kind it is functional.
Assay [13] relates to Lipid bilayer. The assay is described as follows: Inhibition of PEG-induced DOPC/DOPE/DOPG/CH (50/30/10/10 mol%) small unilamellar vesicles assessed as content mixing at 1:100 compound: lipid concentration preincubated for 10 mins followed by PEG addition by fluorescence based analysis relative to control. An outline of the steps:
as §1

Assay [14] concerns Lipid bilayer. Nature of the assay: Binding affinity to DOPC/DOPE/DOPG/CH (50/30/10/10 mol%) small unilamellar vesicles assessed as membrane organization and dynamic by measuring increase in fluorescence intensity at 1:100 compound: lipid concentration by tryptophan fluorescence based spectrofluorometric analysis. An outline of the steps: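 Tryptophan fluorescence spectra of the peptide recorded in buffer and with SUVs. Lipid:peptide 100:1, total lipid 200 μM, in 10 mM TES, 100 mM NaCl, 1 mM CaCl2, 1 mM EDTA, pH 7.4. At least three independent measurements averaged.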

Assay [15] relates to Influenza A virus H3N2. The assay is described as follows: Antiviral activity against Influenza A virus X-31 (H3N2) infected in human A549 cells assessed as inhibition of viral infection preincubated for 48 hrs followed by viral infection for 45 mins by MTT assay. In kind it is functional, organism-based. Conditions: X-31, A549. An outline of the steps: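 A549 or MDCK cells seeded 1.5 × 10^4 per well, grown 24 h. Virus premixed with two-fold serial peptide dilutions in serum-free medium with trypsin (2.5 μg ml-1). Cells infected 45 min at 37 °C, washed, then kept 48 h in medium with 0.1% FBS, 0.3% BSA and trypsin. MTT 4 h, absorbance 570 nm. CPE inhibition normalised to cell and virus controls, dose-response fit for EC50; at least 3 sets.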

Assay [16] relates to Lipid bilayer. Nature of the assay: Disruption of interfacial region in DOPC/DOPE/DOPG/CH (50/30/10/10 mol%) small unilamellar vesicles at 2 to 10 uM by TMA-DPH based fluorescence anisotropy. To be noted: dose 2-10 µM. An outline of the steps: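 TMA-DPH steady-state anisotropy in SUVs (200 μM total lipid) across a range of peptide concentrations. Excitation 360 nm, emission 428 nm, 5 nm slits. Buffer 10 mM TES, 100 mM NaCl, 1 mM CaCl2, 1 mM EDTA, pH 7.4, 37 °C. Anisotropy from polarised intensities with G-factor correction; mean ± S.E. of at least three measurements.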
In general terms: In fluorescence polarisation assays a small probe gives low polarisation when free and higher when bound to something large.

Calls of active or inactive are those of the source. The rule behind the calls is not given here. Where a SMILES comes first, the peptide text is derived from it.

As for `CC[C@H](C)[C@H](NC(=O)[C@H](CC(C)C)NC(=O)[C@H](C)NC(=O)[C@@H](NC(=O)[C@H](Cc1ccccc1)NC(=O)[C@H](CCCCN)NC(=O)[C@@H]1CCCN1C(=O)[C@H](CC(N)=O)NC(=O)[C@@H](NC(=O)[C@H](C)NC(=O)[C@H](CS)NC(=O)[C@H](Cc1ccccc1)NC(=O)CNC(=O)[C@H](CO)NC(=O)[C@H](CC(=O)O)NC(=O)[C@H](Cc1c[nH]c2ccccc12)NC(=O)[C@@H](NC(=O)[C@@H](N)[C@@H](C)O)[C@@H](C)O)C(C)C)C(C)C)C(=O)N[C@@H](CS)C(=O)N[C@@H](CC(=O)O)C(=O)N[C@@H](Cc1c[nH]c2ccccc12)C(=O)N[C@@H](CO)C(=O)NCC(=O)O` (H-TTWDSGFCAVNPKFVALICDWSG-OH), the inhibition (usually the share of the control response that was lost under treatment) in the assay on Lipid bilayer [1] is “Active”. The inhibition in the assay on Lipid bilayer [2] came to 100%; with Lipid bilayer [7], 33%; in the assay with Lipid bilayer [8], 6%; with Lipid bilayer [9] it was 40%; in the assay on Lipid bilayer [10], 8.1%; with Lipid bilayer [11] it was 9.8%. The inhibition in the assay on Lipid bilayer [13] was 30%. The outcome in the assay with Lipid bilayer [3], in the assay with Lipid bilayer [14] and with Lipid bilayer [16] was Active. Moreover, the inhibition entry in the assay with Lipid bilayer [4] was “inactive”. For the same compound, the figures for the Activity entry in the assay on Influenza A virus H3N2 [5], with Influenza A virus H3N2 [6] and with Influenza A virus H3N2 [12] were “Dose-dependent-effect”, “Dose-dependent-effect” and 0, respectively. Also, the EC50 (commonly the concentration giving half of the maximal effect) in the assay with Influenza A virus H3N2 [15] was around 20.4 µM.
